Reference: ChEMBL document CHEMBL3259576, “Design and Evaluation of ω-Hydroxy Fatty Acids Containing α-GalCer Analogues for CD1d-Mediated NKT Cell Activation” (ACS Med Chem Lett, 2014)
Activity calls are given as the source filed them.

Experiments:
[1] = test system: RBL; assay: Stimulation of mouse CD1d-mediated IL-2 production in DN32.D3 hybridoma cells co-cultured with mouse CD1d transfected RBL cells measured at 32 to 500 ng/ml after 16 hrs by ELISA
[2] = species on record: Mus musculus; assay: Stimulation of mouse CD1d-mediated IL-4 production in mouse splenocytes measured at 32 ng/ml after 72 hrs by ELISA; format: cell-based
Summary of the method: (§1)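 Mouse splenocytes were treated individually with glycolipid and cultured for 72 h. IFN-γ and IL-4 in the culture were then measured. Results are expressed as relative activity, as means ±SD of triplicates, from one representative of two independent experiments.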

[3] = species on record: Mus musculus; assay: Stimulation of mouse CD1d-mediated IFN-gamma production in C57BL/6 mouse splenocytes measured at 32 ng/ml after 72 hrs by ELISA; format: cell-based
Summary of the method: as §1

[4] = test system: Mus musculus; assay: In vivo stimulation of mouse CD1d-mediated peak IL4 production in C57BL/6 mouse serum measured at 0.5 ug, iv after 2 hrs by ELISA; format: functional, organism-based
[5] = test system: Mus musculus; assay: In vivo stimulation of mouse CD1d-mediated peak IFN-gamma production in C57BL/6 mouse serum measured at 0.5 ug, iv after 12 hrs by ELISA; format: functional, organism-based

Measured: Activity

CCCCCCCCCCCCCC[C@@H](O)[C@@H](O)[C@H](CO[C@H]1O[C@H](CO)[C@H](O)[C@H](O)[C@H]1O)NC(=O)CCCCCCCCCCCO
active: [1] | [2] | [3]

CCCCCCCCCCCCCC[C@@H](O)[C@@H](O)[C@H](CO[C@H]1O[C@H](CO)[C@H](O)[C@H](O)[C@H]1O)NC(=O)CCCCCCCCCC
active: [1] | [2] | [3]

CCCCCCCCCCCCCC[C@@H](O)[C@@H](O)[C@H](CO[C@H]1O[C@H](CO)[C@H](O)[C@H](O)[C@H]1O)NC(=O)CCCCCCCCCCCCCCCO
active: [2] | [3]

CCCCCCCCCCCCCC[C@@H](O)[C@@H](O)[C@H](CO[C@H]1O[C@H](CO)[C@H](O)[C@H](O)[C@H]1O)NC(=O)CCCCCCCCCCO
active: all assays above

CCCCCCCCCCCCCC[C@@H](O)[C@@H](O)[C@H](CO[C@H]1O[C@H](CO)[C@H](O)[C@H](O)[C@H]1O)NC(=O)CCCCCCCCCCC
active: [1] | [2] | [3]

CCCCCCCCCCCCCCCCCCCCCCCCCC(=O)N[C@@H](CO[C@H]1O[C@H](CO)[C@H](O)[C@H](O)[C@H]1O)[C@H](O)[C@H](O)CCCCCCCCCCCCCC
active: all assays above
